The results in this text go back to ChEMBL document CHEMBL4340525, “Tumor-Targeted Delivery of 6-Diazo-5-oxo-l-norleucine (DON) Using Substituted Acetylated Lysine Prodrugs” (J Med Chem, 2019).

Data set [1] in a line: Tmax in CES1-deficient C57BL/6 mouse tumor implanted with mouse EL4 cells at 3.2 mg/kg, sc administered as single dose by LC-MS/MS analysis. The data set is classed as ADME, organism-based, Neoplasm. Put shortly: (§1)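 Male and female C57BL/6 CES1-/- mice, 6–8 weeks old, carried flank EL4 tumours from SC injection of 1 × 10^6 cells in PBS. Dosing began at about 400 mm3 mean tumour volume. Each mouse got one SC dose of 3.2 mg/kg (1 mg/kg DON equivalent) in ethanol/Tween 80/saline 5:10:85. Plasma, jejunum and tumour were taken at set times, n = 3 per time point. Prodrug and dabsyl-derivatised DON were measured by LC-MS/MS. Noncompartmental analysis: Cmax and Tmax observed, AUClast by log-linear trapezoidal rule.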

A short description of data set [2]: AUC (0 to t) in CES1-deficient C57BL/6 mouse plasma implanted with mouse EL4 cells assessed as 6-diazo-5-oxo-L-norleucine level at 3.2 mg/kg, sc administered as single dose by LC-MS/MS analysis. The data set is classed as ADME, organism-based. As to conditions: in vivo. The gist of the method:
as §1

Data set [3] is described as follows: (§2) Antiproliferative activity against human P493B cells measured after 72 hrs by CellTiter 96 aqueous one solution cell proliferation assay. The data set is classed as functional, cell-based. The gist of the method: (§3)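 P493B lymphoma cells seeded at 20 000 cells/well in growth medium. DMSO stocks added as a 1:10 serial dilution, final 0.2% DMSO. Cells grown 72 h with compound, then given CellTiter 96 AQueous reagent for 2 h and read by absorbance at 490 nm. EC50 obtained by nonlinear regression of log-transformed data.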

The species named for data set [4] is Homo sapiens. The data set is described as §2. The data set is classed as functional, cell-based. Put shortly: as §3
Data set [5] is described as follows: Stability in human liver S9 fraction assessed as parent compound remaining at 1 uM measured after 1 hr by LC-MS/MS analysis. The data set is classed as ADME, subcellular. As to conditions: read-out: Stability. The gist of the method:
(§4)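 Human liver microsomes (0.2 mg/mL protein) or S9 fraction (0.5 mg/mL) were incubated with prodrug at 1 µM final, 37 °C, 1 h with shaking. Reactions were quenched in triplicate with three volumes acetonitrile containing losartan. Parent remaining was taken from analyte/internal-standard peak-area ratio by UHPLC-MS/MS.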

Data set [6] is described as follows: AUC (0 to t) in CES1-deficient C57BL/6 mouse tumor implanted with mouse EL4 cells at 3.2 mg/kg, sc administered as single dose by LC-MS/MS analysis. Particulars: in vivo. The data set is classed as ADME, organism-based, Neoplasm. Put shortly:
as §1

A short description of data set [7]: Cmax in CES1-deficient C57BL/6 mouse tumor implanted with mouse EL4 cells at 3.2 mg/kg, sc administered as single dose by LC-MS/MS analysis. The data set is classed as ADME, organism-based, Neoplasm. Details: dose 3.2 mg/kg, route subcutaneous. As to conditions: in vivo. The gist of the method:
as §1

Data set [8] can be described thus: Stability in human plasma suspended with human P493B cells at 20 uM measured after 1 hr by LC-MS/MS analysis. The data set is classed as ADME, cell-free. Put shortly: (§5)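 Cells were grown in RPMI 1640 with 10% FBS, washed in DPBS and resuspended in human plasma at 10 million cells/mL. After 5 min preincubation at 37 °C, compound was added at 20 µM final for 1 h. The mix was centrifuged at 10 000g and the washed pellet and plasma were quantified separately. DON was read by LC-MS/MS after dabsyl chloride derivatisation, intact prodrug directly. Standard curves were made in naive cells or plasma.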

A further data set has as its target Histone deacetylase 2 (Homo sapiens, UniProt Q92769). Kind of data set: Stability of the compound assessed as recombinant human HDAC2-mediated compound hydrolysis by measuring parent compound remaining at 1 uM measured after 3 hrs by UHPLC-MS analysis. It counts as ADME. The gist of the method:
(§6)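 Compound at 1 µM was incubated at 37 °C with shaking in 50 mM MES pH 6 with 5 mM DTT. Recombinant human enzyme final levels: HDAC2 10 µg/mL, cathepsin B 1 µg/mL, cathepsin L 0.1 µg/mL, alone or cathepsins B+L combined. Aliquots were quenched in methanol with losartan at 0.25, 0.5, 1 and 3 h. Parent remaining by Q-TOF LC-MS.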

A short description of data set [9]: Tmax in CES1-deficient C57BL/6 mouse jejunum implanted with mouse EL4 cells at 3.2 mg/kg, sc administered as single dose by LC-MS/MS analysis. Particulars: in vivo, BLD = below limit of detection. The data set is classed as ADME, organism-based. Put shortly:
as §1

Data set [10] can be described thus: Stability in human plasma assessed as parent compound remaining at 20 uM measured after 1 hr by LC-MS/MS analysis.
Data set [11] in a line: Drug level in human P493B cells suspended in human plasma assessed as tumor cell to plasma ratio by measuring 6-diazo-5-oxo-L-norleucine formation at 20 uM measured after 1 hr by LC-MS/MS analysis. The data set is classed as ADME, cell-based. Put shortly:
as §5

Data set [12] in a line: Drug level in human P493B cells suspended in human plasma assessed as tumor cell to plasma ratio by measuring 6-diazo-5-oxo-L-norleucine formation at 20 uM measured after 1 hr by LC-MS/MS analysis relative to 6-diazo-5-oxo-L-norleucine alone. The data set is classed as ADME, cell-based. Put shortly:
as §5

Data set [13] is described as follows: Cmax in CES1-deficient C57BL/6 mouse jejunum implanted with mouse EL4 cells at 3.2 mg/kg, sc administered as single dose by LC-MS/MS analysis. The data set is classed as ADME, organism-based. Details: dose 3.2 mg/kg, route subcutaneous. Particulars: in vivo, BLD = below limit of detection. The gist of the method:
as §1

Data set [14] can be described thus: Ratio of AUC (0 to t) in tumor to jejunum of CES1-deficient C57BL/6 mouse implanted with mouse EL4 cells assessed as 6-diazo-5-oxo-L-norleucine level at 3.2 mg/kg, sc administered as single dose by LC-MS/MS analysis. The data set is classed as ADME, organism-based. As to conditions: in vivo. Put shortly:
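Tissue-to-tissue ratios of DON AUClast came from noncompartmental analysis. EL4-bearing CES1-/- C57BL/6 mice received one SC dose of 3.2 mg/kg (1 mg/kg DON equivalent) in ethanol/Tween 80/saline 5:10:85. Tumour, jejunum and plasma were sampled over time, n = 3 mice per time point. DON was read by LC-MS/MS after dabsyl chloride derivatisation.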

Data set [15] in a line: Cmax in CES1-deficient C57BL/6 mouse plasma implanted with mouse EL4 cells at 3.2 mg/kg, sc administered as single dose by LC-MS/MS analysis. The data set is classed as ADME, organism-based. Details: dose 3.2 mg/kg, route subcutaneous. The gist of the method:
as §1

Data set [16] in a line: Cmax in CES1-deficient C57BL/6 mouse plasma implanted with mouse EL4 cells assessed as 6-diazo-5-oxo-L-norleucine level at 3.2 mg/kg, sc administered as single dose by LC-MS/MS analysis. As to conditions: in vivo. Details: dose 3.2 mg/kg, route subcutaneous. It counts as ADME, organism-based. Put shortly:
as §1

Data set [17] in a line: AUC (0 to t) in CES1-deficient C57BL/6 mouse jejunum implanted with mouse EL4 cells assessed as 6-diazo-5-oxo-L-norleucine level at 3.2 mg/kg, sc administered as single dose by LC-MS/MS analysis. Particulars: in vivo. It counts as ADME, organism-based. The gist of the method:
as §1

For data set [18], the species on record is Homo sapiens. Nature of the data set: Stability of the compound assessed as recombinant human cathepsin L/cathepsin B-mediated compound hydrolysis by measuring parent compound remaining at 1 uM measured after 3 hrs by UHPLC-MS analysis. The gist of the method:
as §6

A short description of data set [19]: AUC (0 to t) in CES1-deficient C57BL/6 mouse plasma implanted with mouse EL4 cells at 3.2 mg/kg, sc administered as single dose by LC-MS/MS analysis. It counts as ADME, organism-based. The gist of the method: as §1
The nature of data set [20]: AUC in CES1-deficient C57BL/6 mouse jejunum implanted with mouse EL4 cells assessed as 6-diazo-5-oxo-L-norleucine level at 3.2 mg/kg, sc administered as single dose by LC-MS/MS analysis. Particulars: in vivo.
Data set [21] is described as follows: Prodrug conversion in human H69 cells suspended in human plasma assessed as 6-diazo-5-oxo-L-norleucine formation at 20 uM measured after 1 hr by LC-MS/MS analysis. The data set is classed as ADME, cell-based. As to conditions: nci-h69, 1 h. The gist of the method: as §5
Data set [22] can be described thus: Stability in human liver microsomes assessed as parent compound remaining at 1 uM measured after 1 hr by LC-MS/MS analysis. It counts as ADME, Microsome. As to conditions: read-out: Stability. The gist of the method: as §4
(In general: Liver microsomes are a subcellular fraction often used to study metabolism.)

Sequence of Histone deacetylase 2 (Q92769 whole entry): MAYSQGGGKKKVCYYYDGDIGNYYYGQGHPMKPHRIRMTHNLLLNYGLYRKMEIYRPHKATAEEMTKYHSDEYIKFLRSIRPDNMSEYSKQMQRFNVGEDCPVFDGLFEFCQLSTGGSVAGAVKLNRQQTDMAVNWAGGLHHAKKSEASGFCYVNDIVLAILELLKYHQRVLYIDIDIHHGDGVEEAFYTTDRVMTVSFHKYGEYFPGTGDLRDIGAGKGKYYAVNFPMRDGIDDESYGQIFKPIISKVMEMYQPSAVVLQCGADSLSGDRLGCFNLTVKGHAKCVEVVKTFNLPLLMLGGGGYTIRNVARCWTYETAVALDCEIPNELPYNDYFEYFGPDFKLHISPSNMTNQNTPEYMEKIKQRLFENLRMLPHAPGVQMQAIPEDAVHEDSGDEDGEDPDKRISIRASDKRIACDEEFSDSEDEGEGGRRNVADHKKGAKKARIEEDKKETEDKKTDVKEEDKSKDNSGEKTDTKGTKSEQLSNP

A word on the Tmax: it is the time from dosing to the highest level. The EC50 is the concentration at which the effect is half-maximal. High values mean weaker potency, low ones greater potency. As usually defined, the AUC(0-t) is exposure summed from dosing to a finite time, without extrapolation to infinity. As for `CC(=O)NCCCC[C@H](NC(=O)C12CC3CC(CC(C3)C1)C2)C(=O)N[C@@H](CCC(=O)C=[N+]=[N-])C(=O)OC(C)C`, the results for the Tmax in [1] and in data set [9] were 30 min and “Bld”, respectively. The AUCt in data set [2] came to 1.06 nmol·h/mL; in [6] it was 0.03 nmol·h/g; in [17], 0.45 nmol·h/g. The response in data set [3] was half-maximal at 5 µM (EC50). For the same molecule, the Activity result in the data set filed under Homo sapiens [4] is “Dose-dependent effect”. The remaining at 1 h, 1 µM in data set [5] and in [22] was 100% each time. Further, the Cmax is 0.05 nmol/g in data set [7], “Bld” in data set [13], 820 nM in [15] and 440 nM in [16]. The Stability result in data set [8] is “Stable”; on Histone deacetylase 2, greater than 95%; in data set [10], 107%; in the data set listed under Homo sapiens [18] it was 9%. The Ratio in data set [11] is 22. For the same molecule, the “fold change (FC)” value in [12] is on record as 55. In data set [14], the “Ratio AUC” value was determined as 11. In [19], this molecule gave an AUC(0-t) of 0.4 µM·h. Moreover, in data set [20], the AUC was determined as 0.45 nmol·h/g. For the same molecule, the Drug metabolism in [21] was 9.95 µM.
